≈ marks a conversion by molar mass, not a printed value.
Key:
[1] = tested on: Aspergillus fumigatus; test: Antifungal activity against Aspergillus fumigatus isolate AZN 8196 harboring wild type Cyp51A protein by broth microdilution method; type: functional
In short: (§1)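 Broth microdilution followed CLSI M38A. Isolates were stored in 10% glycerol broth at −80°C and revived on Sabouraud dextrose agar with 0.02% chloramphenicol for 5 to 7 days at 35°C before testing.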

[2] = tested on: Aspergillus fumigatus; test: Antifungal activity against Aspergillus fumigatus isolate V28-77 harboring M220I mutation in Cyp51A protein by broth microdilution method; type: functional; in short: as §1
[3] = tested on: Aspergillus fumigatus; test: Antifungal activity against Aspergillus fumigatus isolate V59-73 harboring G54W mutation in Cyp51A protein by broth microdilution method; type: functional; in short: as §1
[4] = tested on: Aspergillus fumigatus; test: Antifungal activity against Aspergillus fumigatus isolate V52-35 harboring TR L98H mutation in Cyp51A protein by broth microdilution method; type: functional; in short: as §1
[5] = tested on: Aspergillus fumigatus; test: Antifungal activity against Aspergillus fumigatus isolate V59-73 harboring G54W mutation in Cyp51A protein infected in CD1 mouse assessed as increase in mouse survival rate administered orally qd for 14 days measured on day 15 post fungal infection; type: functional
In short: (§2)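 Female CD-1 mice (4-5 weeks, 20-25 g, 11 per group) received an LD90 conidial inoculum of each isolate IV via the tail vein. Conidia were harvested in PBS/0.1% Tween 80, gauze-filtered and hemacytometer-counted. Posaconazole oral solution (1, 4, 16, 64 mg/kg) was given by gavage once daily for 14 days from 24 h post-infection; controls received saline. Survival was compared by log rank test, with survivors euthanized on day 15.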

[6] = AUC in CD1 mouse infected with wild type Aspergillus fumigatus at 1 mg/kg, po qd for 14 days measured after 24 hrs post last dose by HPLC analysis; type: ADME, organism-based; parameters: time < 24 hr, dose 1 mg/kg, route oral; conditions: plasma
In short: (§3)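 Female CD-1 mice (4-5 weeks, 20-22 g) were infected via the lateral tail vein with the wild-type isolate. Oral posaconazole was given once daily from 24 h. On treatment day 2, orbital blood was taken predose and 0.5-24 h postdose, 3 mice per time point. Plasma was assayed by HPLC-fluorescence. Cmax was observed directly. AUC0–24 used the log-linear trapezoidal rule, and CL = dose/AUC0–24.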

[7] = tested on: Aspergillus fumigatus; test: Antifungal activity against Aspergillus fumigatus isolate V52-35 harboring TR L98H mutation in Cyp51A protein infected in CD1 mouse assessed as 50% effective pharmacodynamic index administered orally qd for 14 days measured post last dose; type: functional
In short: (§4)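 EI50 came from fitting a variable-slope Hill equation to AUC0–24/MIC ratio versus 14-day survival. AUCs were taken from the PK study in wild-type-infected mice at each dose (1-64 mg/kg oral, once daily). Ratios were log10-transformed before analysis.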

[8] = Cmax in CD1 mouse infected with wild type Aspergillus fumigatus at 16 mg/kg, po qd for 14 days measured after 24 hrs post last dose by HPLC analysis; type: ADME, organism-based; parameters: dose 16 mg/kg, route oral; conditions: in vivo; in short: as §3
[9] = Tmax in CD1 mouse infected with wild type Aspergillus fumigatus at 64 mg/kg, […] by HPLC analysis; type: ADME, organism-based; parameters: dose 64 mg/kg, route oral; conditions: in vivo, po
[10] = Cmax in CD1 mouse infected with wild type Aspergillus fumigatus at 64 mg/kg, po qd for 14 days measured after 24 hrs post last dose by HPLC analysis; type: ADME, organism-based; parameters: dose 64 mg/kg, route oral; conditions: in vivo; in short: as §3
[11] = tested on: Aspergillus fumigatus; test: Ratio of AUC to MIC for wild type Aspergillus fumigatus infected in CD1 mouse; type: functional
In short: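 The ratio was calculated as AUC0–24 from the mouse PK study (oral posaconazole once daily, 1 to 64 mg/kg) divided by the CLSI M38A broth microdilution MIC.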

[12] = Cmax in CD1 mouse infected with wild type Aspergillus fumigatus at 1 mg/kg, po qd for 14 days measured after 24 hrs post last dose by HPLC analysis; type: ADME, organism-based; parameters: dose 1 mg/kg, route oral; conditions: in vivo; in short: as §3
[13] = Cmax in CD1 mouse infected with wild type Aspergillus fumigatus at 4 mg/kg, po qd for 14 days measured after 24 hrs post last dose by HPLC analysis; type: ADME, organism-based; parameters: dose 4 mg/kg, route oral; conditions: in vivo; in short: as §3
[14] = tested on: Aspergillus fumigatus; test: Antifungal activity against wild type Aspergillus fumigatus infected in CD1 mouse assessed as increase in mouse survival rate administered orally qd for 14 days measured on day 15 post fungal infection; type: functional, organism-based; in short: as §2
[15] = tested on: Mus musculus; test: Dose normalised AUC in CD1 mouse infected with wild type Aspergillus fumigatus at 64 mg/kg, po qd for 14 days measured after 24 hrs post last dose by HPLC analysis; type: ADME, organism-based; parameters: time < 24 hr, dose 64 mg/kg, route oral; conditions: in vivo; in short: as §3
[16] = Plasma concentration in CD1 mouse infected with wild type Aspergillus fumigatus at 1 mg/kg, […] by HPLC analysis; type: ADME, organism-based; parameters: dose 1 mg/kg, route oral; conditions: po
[17] = tested on: Aspergillus fumigatus; test: Antifungal activity against Aspergillus fumigatus isolate V52-35 harboring TR L98H mutation in Cyp51A protein infected in CD1 mouse assessed as increase in mouse survival rate administered orally qd for 14 days measured on day 15 post fungal infection; type: functional, organism-based; in short: as §2
[18] = Apparent oral clearance in CD1 mouse infected with wild type Aspergillus fumigatus at 4 mg/kg, po qd for 14 days measured after 24 hrs post last dose by HPLC analysis; type: ADME, organism-based; parameters: dose 4 mg/kg, route oral; conditions: in vivo; in short: as §3
[19] = Tmax in CD1 mouse infected with wild type Aspergillus fumigatus at 16 mg/kg, […] by HPLC analysis; type: ADME, organism-based; parameters: dose 16 mg/kg, route oral; conditions: in vivo, po
[20] = tested on: Mus musculus; test: Dose normalised AUC in CD1 mouse infected with wild type Aspergillus fumigatus at 4 mg/kg, po qd for 14 days measured after 24 hrs post last dose by HPLC analysis; type: ADME, organism-based; parameters: time < 24 hr, dose 4 mg/kg, route oral; conditions: in vivo; in short: as §3
[21] = Apparent oral clearance in CD1 mouse infected with wild type Aspergillus fumigatus at 16 mg/kg, po qd for 14 days measured after 24 hrs post last dose by HPLC analysis; type: ADME, organism-based; parameters: dose 16 mg/kg, route oral; conditions: in vivo; in short: as §3
[22] = Plasma concentration in CD1 mouse infected with wild type Aspergillus fumigatus at 16 mg/kg, […] by HPLC analysis; type: ADME, organism-based; parameters: dose 16 mg/kg, route oral; conditions: po
[23] = AUC in CD1 mouse infected with wild type Aspergillus fumigatus at 64 mg/kg, po qd for 14 days measured after 24 hrs post last dose by HPLC analysis; type: ADME, organism-based; parameters: time < 24 hr, dose 64 mg/kg, route oral; conditions: plasma; in short: as §3
[24] = AUC in CD1 mouse infected with wild type Aspergillus fumigatus at 16 mg/kg, po qd for 14 days measured after 24 hrs post last dose by HPLC analysis; type: ADME, organism-based; parameters: time < 24 hr, dose 16 mg/kg, route oral; conditions: plasma; in short: as §3
[25] = AUC in CD1 mouse infected with wild type Aspergillus fumigatus at 4 mg/kg, po qd for 14 days measured after 24 hrs post last dose by HPLC analysis; type: ADME, organism-based; parameters: time < 24 hr, dose 4 mg/kg, route oral; conditions: plasma; in short: as §3
[26] = Apparent oral clearance in CD1 mouse infected with wild type Aspergillus fumigatus at 1 mg/kg, po qd for 14 days measured after 24 hrs post last dose by HPLC analysis; type: ADME, organism-based; parameters: dose 1 mg/kg, route oral; conditions: in vivo; in short: as §3
[27] = Tmax in CD1 mouse infected with wild type Aspergillus fumigatus at 4 mg/kg, […] by HPLC analysis; type: ADME, organism-based; parameters: dose 4 mg/kg, route oral; conditions: in vivo, po
[28] = tested on: Mus musculus; test: Dose normalised AUC in CD1 mouse infected with wild type Aspergillus fumigatus at 16 mg/kg, po qd for 14 days measured after 24 hrs post last dose by HPLC analysis; type: ADME, organism-based; parameters: time < 24 hr, dose 16 mg/kg, route oral; conditions: in vivo; in short: as §3
[29] = Plasma concentration in CD1 mouse infected with wild type Aspergillus fumigatus at 4 mg/kg, […] by HPLC analysis; type: ADME, organism-based; parameters: dose 4 mg/kg, route oral; conditions: po
[30] = Tmax in CD1 mouse infected with wild type Aspergillus fumigatus at 1 mg/kg, […] by HPLC analysis; type: ADME, organism-based; parameters: dose 1 mg/kg, route oral; conditions: in vivo, po
[31] = tested on: Mus musculus; test: Dose normalised AUC in CD1 mouse infected with wild type Aspergillus fumigatus at 1 mg/kg, po qd for 14 days measured after 24 hrs post last dose by HPLC analysis; type: ADME, organism-based; parameters: time < 24 hr, dose 1 mg/kg, route oral; conditions: in vivo; in short: as §3
[32] = Plasma concentration in CD1 mouse infected with wild type Aspergillus fumigatus at 64 mg/kg, […] by HPLC analysis; type: ADME, organism-based; parameters: dose 64 mg/kg, route oral; conditions: po
[33] = Apparent oral clearance in CD1 mouse infected with wild type Aspergillus fumigatus at 64 mg/kg, po qd for 14 days measured after 24 hrs post last dose by HPLC analysis; type: ADME, organism-based; parameters: dose 64 mg/kg, route oral; conditions: in vivo; in short: as §3
[34] = tested on: Aspergillus fumigatus; test: Antifungal activity against Aspergillus fumigatus isolate V28-77 harboring M220I mutation in Cyp51A protein infected in CD1 mouse assessed as increase in mouse survival rate administered orally qd for 14 days measured on day 15 post fungal infection; type: functional, organism-based; in short: as §2
[35] = tested on: Aspergillus fumigatus; test: Antifungal activity against Aspergillus fumigatus isolate V28-77 harboring M220I mutation in Cyp51A protein infected in CD1 mouse assessed as 50% effective pharmacodynamic index administered orally qd for 14 days measured post last dose; type: functional; in short: as §4

C[C@@H](c1ncncc1F)[C@](O)(Cn1cncn1)c1ccc(F)cc1F [VORICONAZOLE]
MIC [1]: 0.25 µg/mL (≈ 0.716 µM) | MIC [2]: 0.25 µg/mL (≈ 0.716 µM) | MIC [3]: 0.125 µg/mL (≈ 0.358 µM) | MIC [4]: 2 µg/mL (≈ 5.73 µM)

CCC(C)n1ncn(-c2ccc(N3CCN(c4ccc(OCC5COC(Cn6cncn6)(c6ccc(Cl)cc6Cl)O5)cc4)CC3)cc2)c1=O (configuration not stated) [ITRACONAZOLE]
MIC [1]: 0.125 µg/mL (≈ 0.177 µM) | MIC [2]: > 16 µg/mL | MIC [3]: > 16 µg/mL | MIC [4]: > 16 µg/mL

CC[C@H](C)C[C@H](C)CCCCCCCCC(=O)N[C@H]1C[C@@H](O)[C@@H](NCCN)NC(=O)[C@@H]2[C@@H](O)CCN2C(=O)[C@H]([C@H](O)CCN)NC(=O)[C@H]([C@H](O)[C@@H](O)c2ccc(O)cc2)NC(=O)[C@@H]2C[C@@H](O)CN2C(=O)[C@H]([C@@H](C)O)NC1=O [CASPOFUNGIN]
minimal effective concentration ([1]; read-out: MEC): 0.25 µg/mL | minimal effective concentration ([2]; read-out: MEC): 0.25 µg/mL | minimal effective concentration ([3]; read-out: MEC): 0.25 µg/mL | minimal effective concentration ([4]; read-out: MEC): 0.25 µg/mL

CC[C@@H]([C@H](C)O)n1ncn(-c2ccc(N3CCN(c4ccc(OC[C@@H]5CO[C@@](Cn6cncn6)(c6ccc(F)cc6F)C5)cc4)CC3)cc2)c1=O [POSACONAZOLE]
MIC [1]: 0.031 µg/mL (≈ 0.0442 µM) | Activity [5]: Dose-dependent effect | ED50 ([5]; isolate V59-73, po): 29 mg/kg | MIC [2]: 0.5 µg/mL (≈ 0.713 µM) | AUC at 24 h [6]: 10.2 µg·h/mL | Activity [7]: 321 | Cmax [8]: 9030 ng/mL | Tmax [9]: 8 h | Cmax [10]: 17800 ng/mL | RatioAUC/MIC [11]: 1000 | Cmax [12]: 980 ng/mL | Cmax [13]: 3110 ng/mL | Activity [14]: Dose-dependent effect | AUC [15]: 4.64 kg·h/L | concentration [16]: 110 ng/mL | Activity [17]: Dose-dependent effect | CL/F [18]: 1.5 mL/min/kg | MIC [3]: > 16 µg/mL | Tmax [19]: 8 h | AUC [20]: 11.3 kg·h/L | CL/F [21]: 1.67 mL/min/kg | concentration [22]: 2700 ng/mL | AUC at 24 h [23]: 297 µg·h/mL | MIC [4]: 0.5 µg/mL (≈ 0.713 µM) | AUC at 24 h [24]: 159 µg·h/mL | AUC at 24 h [25]: 45.1 µg·h/mL | CL/F [26]: 1.67 mL/min/kg | Tmax [27]: 2 h | AUC [28]: 9.96 kg·h/L | concentration [29]: 940 ng/mL | Tmax [30]: 4 h | AUC [31]: 10.2 kg·h/L | concentration [32]: 9330 ng/mL | CL/F [33]: 3.67 mL/min/kg | Activity [34]: Dose-dependent effect | Activity [35]: 321

C[C@@H]1[C@H](O)[C@@H](C)/C=C/C=C/C=C/C=C/C=C/C=C/C=C/[C@H](O[C@@H]2O[C@H](C)[C@@H](O)[C@H](N)[C@@H]2O)C[C@@H]2O[C@](O)(C[C@@H](O)C[C@@H](O)[C@H](O)CC[C@@H](O)C[C@@H](O)CC(=O)O[C@H]1C)C[C@H](O)[C@H]2C(=O)O [AMPHOTERICIN B]
MIC [1]: 0.5 µg/mL (≈ 0.541 µM) | MIC [2]: 0.5 µg/mL (≈ 0.541 µM) | MIC [3]: 0.5 µg/mL (≈ 0.541 µM) | MIC [4]: 0.5 µg/mL (≈ 0.541 µM)
